The results in this text go back to publication PMC2696058 (Bioorganic & medicinal chemistry, 2009).

One series deals with N^5CAIR synthetase (Escherichia coli, UniProt P09029). Description: Kinetic analysis, PK/LDH coupled ATPase assay. In kind it is biochemical. As to conditions: for Inhibition of N^5CAIR synthetase by DMSO (non-aqueous) solutions: compound added as DMSO solution, not aqueous solution; for Mode of inhibition with respect to AIR / Mode of inhibition with respect to ATP: steady-state kinetics; for Mode of inhibition with respect to AIR: varied AIR; for Mode of inhibition with respect to ATP: varied ATP.
Sequence of N^5CAIR synthetase (P09029 whole entry): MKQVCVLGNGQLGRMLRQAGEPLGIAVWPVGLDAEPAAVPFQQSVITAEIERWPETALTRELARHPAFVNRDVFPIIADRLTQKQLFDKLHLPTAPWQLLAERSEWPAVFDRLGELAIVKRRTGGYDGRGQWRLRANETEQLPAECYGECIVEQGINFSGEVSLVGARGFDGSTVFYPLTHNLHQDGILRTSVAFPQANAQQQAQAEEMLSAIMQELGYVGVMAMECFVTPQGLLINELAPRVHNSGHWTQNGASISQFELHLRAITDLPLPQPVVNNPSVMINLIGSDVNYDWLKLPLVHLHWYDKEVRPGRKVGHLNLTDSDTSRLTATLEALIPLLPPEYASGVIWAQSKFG

Series [1] in a line: Decomposition of compound solutions followed by TLC. The class given is physicochemical. As to conditions: aqueous solution.
Series [2] has as its target T1, human AIR carboxylase:SAICAR synthetase (Homo sapiens, UniProt P22234).
T1 sequence (P22234 1-425): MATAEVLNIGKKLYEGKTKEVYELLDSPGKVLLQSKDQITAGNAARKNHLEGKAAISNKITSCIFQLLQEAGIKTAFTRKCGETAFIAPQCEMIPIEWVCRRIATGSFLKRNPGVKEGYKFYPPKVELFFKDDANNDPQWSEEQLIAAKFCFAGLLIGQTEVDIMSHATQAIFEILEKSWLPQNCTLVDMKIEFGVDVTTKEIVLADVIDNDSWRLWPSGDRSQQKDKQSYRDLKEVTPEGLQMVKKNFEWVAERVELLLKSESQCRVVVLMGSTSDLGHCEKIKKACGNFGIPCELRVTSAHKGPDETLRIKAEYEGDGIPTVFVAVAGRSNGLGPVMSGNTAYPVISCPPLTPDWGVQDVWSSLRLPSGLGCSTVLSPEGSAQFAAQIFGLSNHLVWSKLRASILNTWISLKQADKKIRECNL
The experiment in a line: Coupled assay against human bifunctional enzyme. As to conditions: 200 μM compound, both activities assayed simultaneously. The class given is biochemical. In outline:
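His-tagged human bifunctional AIR carboxylase:SAICAR synthetase, expressed from a pET22b vector and purified on a cobalt affinity column, >95% pure by SDS-PAGE. The carboxylase and synthetase activities were measured together in one coupled assay, following a method previously described for the Gallus gallus bifunctional enzyme.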

`Cc1nonc1NC1(O)C(=O)c2ccccc2C1=O` [Compound 1]: the “Inhibition of N^5CAIR synthetase by DMSO (non-aqueous) solutions” value on N^5CAIR synthetase was “neither compound resulted in inhibition”. In addition, in series [1], the “Time to complete decomposition to ninhydrin” value is “approximately 30 minutes”.
With `Cc1nc(NC2(O)C(=O)c3ccccc3C2=O)cs1` [Compound 2], on N^5CAIR synthetase, the “Inhibition of N^5CAIR synthetase by DMSO (non-aqueous) solutions” value is given as “neither compound resulted in inhibition”. In addition, in series [1], the “Time to complete decomposition to ninhydrin” value is “around 45 minutes”.
Regarding `CCN(CC)C(=O)CN1C(=O)C(=O)c2ccccc21` [Compound 7], the “Inhibition of either enzymatic activity (AIR carboxylase, SAICAR synthetase)” value in series [2] was “no inhibition”. Moreover, at N^5CAIR synthetase, the “Mode of inhibition with respect to AIR” value is recorded as “non-competitive” and the “Mode of inhibition with respect to ATP” value is given as “non-competitive”.
For `CCOC(=O)c1noc(C)c1-c1csc(CS(=O)(=O)c2ccc(Cl)cc2)n1` [Compound 13], in series [2], the “Inhibition of either enzymatic activity (AIR carboxylase, SAICAR synthetase)” value is listed as “no inhibition”. In addition, on N^5CAIR synthetase, the “Mode of inhibition with respect to AIR” value is reported as “competitive” and the “Mode of inhibition with respect to ATP” value is on record as “uncompetitive”.
In the same order, the values of `Cc1cc2nc3c(=O)[nH]c(=O)nc-3n(C[C@H](O)[C@H](O)[C@H](O)CO)c2cc1C` [Compound 14, riboflavin] are “no inhibition”, “noncompetitive” and “noncompetitive”.
